Assay results as given in ChEMBL document CHEMBL1121884, “Piperazinylquinoxalines with central serotoninmimetic activity” (1981).

Experiments:
Type in all cases: functional
Rattus norvegicus [1] = assay: Ability to elicit head twitches in rats a response characteristic of a serotonin mimetic action in the central nervous system was measured after 4 mg/kg of ip administration; 2/10; settings: route intraperitoneal
Rattus norvegicus [2] = assay: Ability to elicit head twitches in rats a response characteristic of a serotonin mimetic action in the central nervous system after 40 mg/kg of ip administration; 3/10; settings: route intraperitoneal
Rattus norvegicus [3] = assay: Serotonin neuronal reuptake blocking activity was determined by the antagonism of the head twitch response induced by treatment of rats with p-chloromethamphetamine (PCMA) after 0.4 mg/kg of ip administration; 6/10; settings: route intraperitoneal
How it was run: (§1)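 Female Sprague-Dawley rats (150-250 g) dosed ip with compound in 1% methylcellulose vehicle. p-Chloromethamphetamine 6.0 mg/kg ip was given 1 h later, and head movements were observed 30 min after that. Scored as number of rats not showing head twitches. Six rats per dose unless otherwise noted. Doses expressed as base weight.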

Rattus norvegicus [4] = assay: Serotonin neuronal reuptake blocking activity was determined by the antagonism of the head twitch response induced by treatment of rats with p-chloromethamphetamine (PCMA) after 4 mg/kg of ip administration; 7/10; settings: route intraperitoneal; how it was run: as §1
Rattus norvegicus [5] = assay: Ability to elicit head twitches in rats a response characteristic of a serotonin mimetic action in the central nervous system was measured after 0.4 mg/kg of ip administration; 0/10; settings: route intraperitoneal
Rattus norvegicus [6] = assay: Serotonin neuronal reuptake blocking activity was determined by the antagonism of the head twitch response induced in rats with p-chloromethamphetamine (PCMA) after 40 mg/kg of ip administration;9/10; settings: route intraperitoneal; how it was run: as §1
Rattus norvegicus [7] = assay: Serotonin neuronal reuptake blocking activity was determined by the antagonism of the head twitch response induced by treatment of rats with p-chloromethamphetamine (PCMA) after 0.4 mg/kg of ip administration; settings: route intraperitoneal
How it was run: (§2)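 Female Sprague-Dawley rats (150-250 g) dosed ip with compound (1% methylcellulose vehicle, dose as base weight), then p-chloromethamphetamine 6.0 mg/kg ip 1 h later; head twitches observed 30 min after PCMA; scored as rats not twitching; usually six rats per dose; ED50 = dose antagonizing PCMA head twitch in 50% of animals, with 95% confidence limits.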

[8] = molecular target: T1, Serotonin (5-HT) receptor (Rattus norvegicus) (UniProt P35563+P35365+P32305+P31388+Q9JJ16+P28564+P30994+Q62758+P08909+P14842+P30940+P35364+P19327+P28565); assay: (§3) Ability to elicit head twitches in rats (a serotonin mimetic response); design: concentration or dose not given beside the values
How it was run: (§4)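 Female Sprague-Dawley rats (150-250 g), compound given ip in 1% methylcellulose vehicle, dose as base weight; quantal scoring of rats showing at least one head twitch during a 2-min observation beginning 30 min after dosing; usually six rats per dose level; vehicle controls run.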

[9] = molecular target: T1, Serotonin (5-HT) receptor (Rattus norvegicus); assay: as §3; design: concentration or dose not given beside the values; how it was run: as §4; remark: listed apart in the source
[10] = molecular target: T1, Serotonin (5-HT) receptor (Rattus norvegicus); assay: as §3; design: concentration or dose not given beside the values; how it was run: as §4; remark: listed apart in the source
Rattus norvegicus [11] = assay: Serotonin neuronal reuptake blocking activity was determined by the antagonism of the head twitch response induced by treatment of rats with p-chloromethamphetamine (PCMA) after 4 mg/kg of ip administration; settings: route intraperitoneal; how it was run: as §2
[12] = molecular target: Sodium-dependent serotonin transporter (Rattus norvegicus) (UniProt P31652); assay: Serotonin neuronal reuptake blocking activity was determined by the antagonism of the head twitch response induced in rats; design: concentration or dose not given beside the values; how it was run: as §2
Rattus norvegicus [13] = assay: Serotonin neuronal reuptake blocking activity was determined by the antagonism of the head twitch response induced by treatment of rats with p-chloromethamphetamine (PCMA) after 4 mg/kg of ip administration; 2/12; settings: route intraperitoneal; how it was run: as §2
Rattus norvegicus [14] = assay: Ability to elicit head twitches in rats a response characteristic of a serotonin mimetic action in the central nervous system was measured after 0.4 mg/kg of ip administration; 0/12; settings: route intraperitoneal; how it was run: as §4
Rattus norvegicus [15] = assay: Serotonin neuronal reuptake blocking activity was determined by the antagonism of the head twitch response induced by treatment of rats with p-chloromethamphetamine (PCMA) after 0.4 mg/kg of ip administration; 1/12; settings: route intraperitoneal; how it was run: as §2
Rattus norvegicus [16] = assay: Ability to elicit head twitches in rats a response characteristic of a serotonin mimetic action in the central nervous system after 40 mg/kg of ip administration; 0/12; settings: route intraperitoneal; how it was run: as §4
Rattus norvegicus [17] = assay: Serotonin neuronal reuptake blocking activity was determined by the antagonism of the head twitch response induced in rats with p-chloromethamphetamine (PCMA) after 40 mg/kg of ip administration; 8/12; settings: route intraperitoneal; how it was run: as §2
Rattus norvegicus [18] = assay: Ability to elicit head twitches in rats a response characteristic of a serotonin mimetic action in the central nervous system was measured after 4 mg/kg of ip administration; 4/12; settings: route intraperitoneal; how it was run: as §4
[19] = molecular target: Sodium-dependent serotonin transporter (Rattus norvegicus) (UniProt P31652); assay: (§5) Serotonin neuronal reuptake blocking activity was determined by the antagonism of the head twitch response induced by treatment of rats; design: concentration or dose not given beside the values; how it was run: as §2
Rattus norvegicus [20] = assay: Serotonin neuronal reuptake blocking activity was determined by the antagonism of the head twitch response induced in rats with p-chloromethamphetamine (PCMA) after 40 mg/kg of ip administration; 2/4; settings: route intraperitoneal; how it was run: as §2
[21] = molecular target: Sodium-dependent serotonin transporter (Rattus norvegicus) (UniProt P31652); assay: as §5; design: concentration or dose not given beside the values; how it was run: as §2; remark: listed apart in the source

Chain of Sodium-dependent serotonin transporter (Rattus norvegicus) (P31652 whole entry): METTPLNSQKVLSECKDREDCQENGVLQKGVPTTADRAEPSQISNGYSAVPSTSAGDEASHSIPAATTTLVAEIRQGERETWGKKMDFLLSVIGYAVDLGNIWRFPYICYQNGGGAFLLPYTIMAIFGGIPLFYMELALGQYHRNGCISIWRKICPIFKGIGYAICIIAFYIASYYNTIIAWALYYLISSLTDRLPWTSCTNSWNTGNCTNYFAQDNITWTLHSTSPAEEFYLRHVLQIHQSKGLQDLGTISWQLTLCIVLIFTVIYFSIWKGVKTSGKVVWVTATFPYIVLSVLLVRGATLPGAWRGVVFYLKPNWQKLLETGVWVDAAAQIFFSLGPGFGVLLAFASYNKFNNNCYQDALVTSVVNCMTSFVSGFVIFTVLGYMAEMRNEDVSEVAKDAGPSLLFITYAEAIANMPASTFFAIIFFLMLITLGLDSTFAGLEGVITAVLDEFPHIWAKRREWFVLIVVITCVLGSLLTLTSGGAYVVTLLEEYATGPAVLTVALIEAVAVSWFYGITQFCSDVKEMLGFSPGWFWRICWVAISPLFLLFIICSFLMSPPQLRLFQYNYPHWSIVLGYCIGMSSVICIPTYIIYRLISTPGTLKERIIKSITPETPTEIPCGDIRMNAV

Question: `Cl.FC(F)(F)c1ccc2nc(N3CCNCC3)cnc2c1` was tested. Which Activity (Rattus norvegicus [1]) did it give?
Answer: 2

Question: And the Activity (Rattus norvegicus [2])?
Answer: 3

Question: What about the PCMA antagonism (Rattus norvegicus [3]) of the same compound?
Answer: 6

Question: What about the PCMA antagonism (Rattus norvegicus [4]) of the same compound?
Answer: 7

Question: What about the Activity (Rattus norvegicus [5]) of the same compound?
Answer: 0

Question: What about the PCMA antagonism (Rattus norvegicus [6]) of the same compound?
Answer: 9

Question: Which results are given for `Nc1ccc2nc(N3CCNCC3)cnc2c1`?
Answer: PCMA antagonism (Rattus norvegicus [7]): 2; Activity [8]: 2; Activity [9]: 0; Activity [10]: 1; PCMA antagonism (Rattus norvegicus [11]): 4; PCMA antagonism [12]: 3

Question: How did the PCMA antagonism (Rattus norvegicus [13]) turn out when `Cc1ccc2nc(N3CCNCC3)cnc2c1.Cl` was run?
Answer: 2

Question: And the Activity (Rattus norvegicus [14])?
Answer: 0

Question: And the PCMA antagonism (Rattus norvegicus [15])?
Answer: 1

Question: What about the Activity (Rattus norvegicus [16]) of the same compound?
Answer: 0

Question: And the PCMA antagonism (Rattus norvegicus [17])?
Answer: 8

Question: What about the Activity (Rattus norvegicus [18]) of the same compound?
Answer: 4

Question: With `Cl.Clc1cccc2nc(N3CCNCC3)cnc12` as the compound, how does the PCMA antagonism [19] read?
Answer: 0

Question: And the Activity [8]?
Answer: 2

Question: What about the Activity [9] of the same compound?
Answer: 0

Question: What about the PCMA antagonism (Rattus norvegicus [20]) of the same compound?
Answer: 2

Question: What about the Activity [10] of the same compound?
Answer: 0

Question: And the PCMA antagonism [21]?
Answer: 0
